Assay results from different studies.
Compare with care: the assays were run in different laboratories.
PRSS1: Serine protease 1 (PRSS1, Bos taurus, UniProt P00760)
MMP9: Matrix metalloproteinase-9 (MMP9, Homo sapiens, UniProt P14780)
PKN1: Serine/threonine-protein kinase N1 (PKN1, Homo sapiens, UniProt Q16512)
CA9: Carbonic anhydrase 9 (CA9, Homo sapiens, UniProt Q16790)
PDE4C: 3',5'-cyclic-AMP phosphodiesterase 4C (PDE4C, Homo sapiens, UniProt Q08493)
PADI4: Protein-arginine deiminase type-4 (PADI4, Homo sapiens, UniProt Q9UM07)
HDAC9: Histone deacetylase 9 (HDAC9, Homo sapiens, UniProt Q9UKV0)
SIRT5: NAD-dependent protein deacylase sirtuin-5, mitochondrial (SIRT5, Homo sapiens, UniProt Q9NXA8)

SMILES	target	test	conditions	IC50 [nM]
COc1cc(/C=N/n2c(C)nc3ccc(C)cc3c2=O)ccc1OCc1ccccc1	PRSS1	enzyme activity, inhibitor	–	108000
CC(C)C[C@H](CC(=O)NO)C(=O)N[C@@H](Cc1ccccc1)C(=O)NCCN1CCOCC1	MMP9	enzyme activity, inhibitor, fluorescence	–	3
Cn1ncc(Cl)c1-c1cc(C(=O)N[C@H](CN)Cc2ccc(F)c(F)c2)oc1Cl	PKN1	enzyme activity, inhibitor	–	19
CN(C)c1ccc(/C=C2/SC(Nc3ccc(S(N)(=O)=O)cc3)=NC2=O)cc1	CA9	enzyme activity, inhibitor	–	76.1
CC(C)c1cc(CNc2nc(Nc3cc(C4CC4)[nH]n3)cc(N3CCN(C)CC3)n2)on1	PKN1	enzyme activity, inhibitor	–	20
Cc1nc2ccccc2c(=O)n1NC(=O)CSc1nc2ccccc2c(=O)n1-c1ccccc1	PRSS1	enzyme activity, inhibitor	–	3730
O=C(c1ccc(Nc2nccc(-c3cc4ccccc4s3)n2)cc1)N1CCC(N2CCCC2)CC1	PKN1	enzyme activity, inhibitor	–	49
NS(=O)(=O)c1ccc(NC(=O)COC(=O)c2c3c(nc4ccccc24)C(=Cc2ccco2)CCC3)cc1	CA9	enzyme activity, inhibitor	–	96
C[C@@H](N)[C@H]1CC[C@H](C(=O)Nc2ccncc2)CC1	PKN1	enzyme activity, inhibitor	–	743
CC1Cc2cc(-c3cn(C)nn3)ccc2N1Cc1ccoc1C(=O)Nc1ccc(S(N)(=O)=O)cc1 (stereo not drawn)	CA9	enzyme activity, inhibitor	–	132
COc1ccc([C@@H]2CN(C(=O)[C@@H](O)CO)C[C@@]2(C)[C@@H](C)O)cc1OC1CN(c2ccc(C)cn2)C1	PDE4C	enzyme activity, inhibitor	–	2.4
O=c1c(O)c(-c2ccc(O)c(O)c2)oc2cc(O)cc(O)c12	Sulfotransferase 1A1 (SULT1A1, Homo sapiens, UniProt P50225)	enzyme activity, inhibitor	–	529
NS(=O)(=O)c1ccc(CCNC(=O)Nc2ccc(NC(=O)c3ccc(Cl)cc3)cc2)cc1	CA9	enzyme activity, inhibitor	–	96
COc1ccc(C2=NN(C3CCCCCC3)C(=O)[C@@H]3CC=CC[C@H]23)cc1-c1ccc(C(N)=O)cc1 (relative stereo)	PDE4C	enzyme activity, inhibitor	–	501
N#CCNC(=O)c1ccc(-c2ccnc(Nc3ccc(N4CCOCC4)cc3)n2)cc1	PKN1	enzyme activity, inhibitor	–	278
CN1CCN(c2ccc(Nc3ncc4cc(C#N)c(=O)n(C5CCCC5)c4n3)cc2)CC1	PKN1	enzyme activity, inhibitor	–	7050
CC(C)c1nc(CN(C)C(=O)N[C@@H](CCN2CCOCC2)C(=O)N[C@H](CC[C@H](Cc2ccccc2)NC(=O)OCc2cncs2)Cc2ccccc2)cs1	Solute carrier family 22 member 7 (SLC22A7, Homo sapiens, UniProt Q9Y694)	transporter uptake, inhibitor	–	> 100000
COc1cc2c(c(OC)c1OC)-c1c(cc3c(c1OC)OCO3)C[C@H](C)[C@](C)(O)[C@H]2OC(=O)c1ccccc1	Cytochrome P450 3A5 (CYP3A5, Homo sapiens, UniProt P20815)	enzyme activity, inhibitor	15 min, pH 7.4	370
NS(=O)(=O)c1cc(C(=O)N2CCCCC2C(=O)Nc2cc(Cl)ccc2Cl)ccc1F (stereo not drawn)	CA9	enzyme activity, inhibitor	–	30.2
CCNC(=O)[C@H](CCCNC(=N)CCl)NC(=O)c1ccccc1	PADI4	enzyme activity, inhibitor	–	4100

SMILES	target	test	conditions	IC50 [nM]
Nc1ccc(-c2ccncc2)cc1NC(=O)N1CCCC1	HDAC9	enzyme activity, inhibitor	–	> 33300
CCn1c(-c2nc3ccc(C(=O)N4CCCC(N)C4)cc3n2C)cc2ccccc21 (stereo not drawn)	PADI4	ligand displacement, FP	–	> 100000
O=C(NO)c1ccc(CN(c2cnccn2)c2cnccn2)cc1	SIRT5	enzyme activity, inhibitor	–	> 10000
CC(C)C(=O)Nc1ccc(C(=O)N2CCC(C(=O)Nc3ccc(S(N)(=O)=O)cc3)CC2)cc1	CA9	enzyme activity, inhibitor	–	37.2
COc1cc(/C=N/n2c(C)nc3ccc(Br)cc3c2=O)ccc1O	PRSS1	enzyme activity, inhibitor	–	46400
Clc1ccc(C2(c3ccc(-c4cn[nH]c4)cc3)CCNCC2)cc1	PKN1	enzyme activity, inhibitor	–	49
COc1ccc2c(Oc3ccc4c(C(=O)Nc5ccccc5N)cccc4c3)ccnc2c1	Inward rectifier potassium channel 2 (KCNJ2, Homo sapiens, UniProt P63252)	ion current, inhibitor	–	> 10000
CC1(COc2ccc3c(c2)ncn3-c2ccc3cccc(N4CCC(N)CC4)c3n2)COC1	PKN1	enzyme activity, inhibitor	–	22
CCCC[C@H](NC(=O)C1CN(C)C1)c1ncc(-c2cc3ccccc3nc2OC)[nH]1	HDAC9	enzyme activity, inhibitor	–	> 30000
COc1ccc2cc(/C=N/n3c(C)nc4ccc(Br)cc4c3=O)ccc2c1	PRSS1	enzyme activity, inhibitor	–	40700
CCOCc1nc(O)c(-c2nnc(Cc3ccc(Cl)cn3)o2)c(O)c1-c1c(OC)cccc1OC	Histamine H1 receptor (HRH1, Homo sapiens, UniProt P35367)	ligand displacement, radioligand	–	> 30000
COc1ccc(-c2nsc(NC(=O)[C@@H]3C[C@H]3C)c2C)cc1	Metabotropic glutamate receptor 4 (GRM4, Homo sapiens, UniProt Q14833)	calcium signal, antagonist	–	> 12500
COc1ccc(C(=O)N2CCCC(C(=O)Nc3cc(S(N)(=O)=O)ccc3O)C2)c2ccccc12 (stereo not drawn)	CA9	enzyme activity, inhibitor	–	2610
Cc1nc2ccc(Cl)cc2c(=O)n1NC(=O)CCl	PRSS1	enzyme activity, inhibitor	–	97900
COc1ccc(S(=O)(=O)N2Cc3cc(O)c(O)cc3CC2C(=O)NO)cc1 (stereo not drawn)	MMP9	enzyme activity, inhibitor	–	> 1000
NS(=O)(=O)c1ccc(NC(=O)COC(=O)C(=Cc2cccs2)c2cccs2)cc1	CA9	enzyme activity, inhibitor	–	322
N#C/C(=C\c1ccc(-c2cc(Cl)ccc2Cl)o1)C(=O)Nc1cccc2ncccc12	SIRT5	enzyme activity, inhibitor, HPLC	–	> 100000
NS(=O)(=O)c1cc(NC(=O)CCc2nnc(-c3ccc(Cl)cc3)o2)ccc1O	CA9	enzyme activity, inhibitor	–	30.2
Cc1cc(Nc2cc(CN3CCOCC3)c3nc(C)c(Cc4ccc(Cl)cc4F)n3n2)n[nH]1	PKN1	enzyme activity, inhibitor	–	4070
